Where a SMILES comes first, the peptide text is derived from it. Side-chain parts run from the residue outwards. [ ]: non-standard residue; d: D form. The star is where a group is joined. X1 = NC(=O)[C@H](CCCCNC(=O)c1ccc2c(c1)C(=O)OC21c2ccc3cc(O)ccc3c2Oc2c1ccc1cc(O)ccc21)N*; 2Nal = N[C@@H](Cc1ccc2ccccc2c1)C(=O)O; AEEA = NCCOCCOCC(=O)O
assay: Drug uptake in human HeLa cells assessed as cytosolic entry efficiency measured as fluorescence at 5 uM incubated for 2 hrs by flow cytometry relative to CPP9 (100%); type: ADME, cell-based
Procedure, shortened: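 HeLa cells seeded 24 h earlier, given 5 μM naphthofluorescein-labelled peptide in DMEM with 1% or 10% FBS, 37 °C, 2 h. Cells DPBS-washed, trypsinized, flow cytometry with 633-nm excitation, APC channel, 10,000 live-cell events gated. Signal read as cytosolic entry because NF is non-fluorescent in acidic compartments; mean ± SD of three independent experiments, relative to CPP9 (100%).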

| RFU [%] | SMILES |
| --- | --- |
| 33 | C[C@@H]1NC(=O)[C@H](C)NC(=O)[C@H](Cc2ccccc2)NC(=O)[C@H](CCCNC(=N)N)NC(=O)[C@H](CCCNC(=N)N)NC(=O)[C@@H]2CCCN2C(=O)[C@H]2CCCN2C(=O)[C@@H](CCCNC(=N)N)NC(=O)[C@H](Cc2ccc3ccccc3c2)NC(=O)[C@H](Cc2ccccc2)NC(=O)[C@H](C)NC(=O)[C@H](C)NC(=O)[C@H](CCC(=O)NCCOCCOCC(=O)N[C@@H](CCCCNC(=O)c2ccc3c(c2)C(=O)OC32c3ccc4cc(O)ccc4c3Oc3c2ccc2cc(O)ccc32)C(N)=O)NC(=O)[C@H](C)NC1=O |
| 8 | C[C@@H]1NC(=O)[C@H](Cc2ccccc2)NC(=O)[C@H](CCCNC(=N)N)NC(=O)[C@H](CCCNC(=N)N)NC(=O)[C@@H]2CCCN2C(=O)[C@H]2CCCN2C(=O)[C@@H](CCCNC(=N)N)NC(=O)[C@H](Cc2ccc3ccccc3c2)NC(=O)[C@H](Cc2ccccc2)NC(=O)[C@H](CCC(=O)NCCOCCOCC(=O)N[C@@H](CCCCNC(=O)c2ccc3c(c2)C(=O)OC32c3ccc4cc(O)ccc4c3Oc3c2ccc2cc(O)ccc32)C(N)=O)NC1=O |
| 4.1 | C[C@@H]1NC(=O)[C@H](C)NC(=O)[C@H](Cc2ccccc2)NC(=O)[C@H](CCCNC(=N)N)NC(=O)[C@H](CCCNC(=N)N)NC(=O)[C@H](C)NC(=O)[C@H](C)NC(=O)[C@@H](CCCNC(=N)N)NC(=O)[C@H](Cc2ccc3ccccc3c2)NC(=O)[C@H](Cc2ccccc2)NC(=O)[C@H](C)NC(=O)[C@H](C)NC(=O)[C@H](CCC(=O)NCCOCCOCC(=O)N[C@@H](CCCCNC(=O)c2ccc3c(c2)C(=O)OC32c3ccc4cc(O)ccc4c3Oc3c2ccc2cc(O)ccc32)C(N)=O)NC(=O)[C@H](C)NC1=O |
| 46 | C[C@@H]1NC(=O)[C@H](Cc2ccc3ccccc3c2)NC(=O)[C@H](Cc2ccccc2)NC(=O)[C@H](C)NC(=O)[C@H](CCC(=O)NCCOCCOCC(=O)N[C@@H](CCCCNC(=O)c2ccc3c(c2)C(=O)OC32c3ccc4cc(O)ccc4c3Oc3c2ccc2cc(O)ccc32)C(N)=O)NC(=O)[C@H](Cc2ccccc2)NC(=O)[C@H](CCCNC(=N)N)NC(=O)[C@H](CCCNC(=N)N)NC(=O)[C@@H]2CCCN2C(=O)[C@H](C)NC1=O (cyclo([2Nal]AAPRRFE([AEEA-X1])AF)) |
| 14 | C[C@@H]1NC(=O)[C@H](CC(=O)O)NC(=O)[C@H](CCC(=O)NCCOCCOCC(=O)N[C@@H](CCCCNC(=O)c2ccc3c(c2)C(=O)OC32c3ccc4cc(O)ccc4c3Oc3c2ccc2cc(O)ccc32)C(N)=O)NC(=O)[C@H](CC(=O)O)NC(=O)[C@H](C)NC(=O)[C@H](CC(=O)O)NC(=O)[C@H](Cc2ccccc2)NC(=O)[C@H](CCCNC(=N)N)NC(=O)[C@H](CCCNC(=N)N)NC(=O)[C@@H]2CCCN2C(=O)[C@H]2CCCN2C(=O)[C@@H](CCCNC(=N)N)NC(=O)[C@H](Cc2ccc3ccccc3c2)NC(=O)[C@H](Cc2ccccc2)NC1=O |
| 34 | C[C@@H]1NC(=O)[C@H](CCCNC(=N)N)NC(=O)[C@H](CCC(=O)NCCOCCOCC(=O)N[C@@H](CCCCNC(=O)c2ccc3c(c2)C(=O)OC32c3ccc4cc(O)ccc4c3Oc3c2ccc2cc(O)ccc32)C(N)=O)NC(=O)[C@H](CCCNC(=N)N)NC(=O)[C@H](C)NC(=O)[C@H](CCCNC(=N)N)NC(=O)[C@H](Cc2ccccc2)NC(=O)[C@H](CCCNC(=N)N)NC(=O)[C@H](CCCNC(=N)N)NC(=O)[C@@H]2CCCN2C(=O)[C@H]2CCCN2C(=O)[C@@H](CCCNC(=N)N)NC(=O)[C@H](Cc2ccc3ccccc3c2)NC(=O)[C@H](Cc2ccccc2)NC1=O |
| 21 | C[C@@H]1NC(=O)[C@H](C)NC(=O)[C@H](CCCNC(=N)N)NC(=O)[C@H](CCCNC(=N)N)NC(=O)[C@H](CCCNC(=N)N)NC(=O)[C@@H]2CCCN2C(=O)[C@H]2CCCN2C(=O)[C@H](CCCNC(=N)N)NC(=O)[C@H](Cc2ccc3ccccc3c2)NC(=O)[C@H](Cc2ccccc2)NC(=O)[C@H](C)NC(=O)[C@H](C)NC(=O)[C@H](CCC(=O)NCCOCCOCC(=O)N[C@@H](CCCCNC(=O)c2ccc3c(c2)C(=O)OC32c3ccc4cc(O)ccc4c3Oc3c2ccc2cc(O)ccc32)C(N)=O)NC(=O)[C@H](C)NC1=O |
| 32 | C[C@@H]1NC(=O)[C@H](C)NC(=O)[C@H](Cc2ccccc2)NC(=O)[C@H](CCCNC(=N)N)NC(=O)[C@@H](CCCNC(=N)N)NC(=O)[C@@H]2CCCN2C(=O)[C@H]2CCCN2C(=O)[C@H](CCCNC(=N)N)NC(=O)[C@H](Cc2ccc3ccccc3c2)NC(=O)[C@H](Cc2ccccc2)NC(=O)[C@H](C)NC(=O)[C@H](C)NC(=O)[C@H](CCC(=O)NCCOCCOCC(=O)N[C@@H](CCCCNC(=O)c2ccc3c(c2)C(=O)OC32c3ccc4cc(O)ccc4c3Oc3c2ccc2cc(O)ccc32)C(N)=O)NC(=O)[C@H](C)NC1=O |
| 100 | N=C(N)NCCC[C@@H]1NC(=O)[C@H](Cc2ccc3ccccc3c2)NC(=O)[C@@H](Cc2ccccc2)NC(=O)[C@H](CCC(=O)NCCOCCOCC(=O)N[C@@H](CCCCNC(=O)c2ccc3c(c2)C(=O)OC32c3ccc4cc(O)ccc4c3Oc3c2ccc2cc(O)ccc32)C(N)=O)NC(=O)[C@@H](CCCNC(=N)N)NC(=O)[C@H](CCCNC(=N)N)NC(=O)[C@@H](CCCNC(=N)N)NC1=O |
| 84 | C[C@@H]1NC(=O)[C@H](CO)NC(=O)[C@H](C)NC(=O)[C@H](CO)NC(=O)[C@H](Cc2ccccc2)NC(=O)[C@H](CCCNC(=N)N)NC(=O)[C@H](CCCNC(=N)N)NC(=O)[C@@H]2CCCN2C(=O)[C@H]2CCCN2C(=O)[C@@H](CCCNC(=N)N)NC(=O)[C@H](Cc2ccc3ccccc3c2)NC(=O)[C@H](Cc2ccccc2)NC(=O)[C@H](CO)NC(=O)[C@H](C)NC(=O)[C@H](CO)NC(=O)[C@H](CCC(=O)NCCOCCOCC(=O)N[C@@H](CCCCNC(=O)c2ccc3c(c2)C(=O)OC32c3ccc4cc(O)ccc4c3Oc3c2ccc2cc(O)ccc32)C(N)=O)NC1=O |
| 51 | C[C@@H]1NC(=O)[C@H](C)NC(=O)[C@H](Cc2ccccc2)NC(=O)[C@H](CCCNC(=N)N)NC(=O)[C@H](CCCNC(=N)N)NC(=O)[C@@H]2CCCN2C(=O)[C@H]2CCCN2C(=O)[C@H](CCCNC(=N)N)NC(=O)[C@@H](Cc2ccc3ccccc3c2)NC(=O)[C@H](Cc2ccccc2)NC(=O)[C@H](C)NC(=O)[C@H](C)NC(=O)[C@H](CCC(=O)NCCOCCOCC(=O)N[C@@H](CCCCNC(=O)c2ccc3c(c2)C(=O)OC32c3ccc4cc(O)ccc4c3Oc3c2ccc2cc(O)ccc32)C(N)=O)NC(=O)[C@H](C)NC1=O |
| 37 | C[C@@H]1NC(=O)[C@H](C)NC(=O)[C@H](Cc2ccccc2)NC(=O)[C@@H](CCCNC(=N)N)NC(=O)[C@H](CCCNC(=N)N)NC(=O)[C@@H]2CCCN2C(=O)[C@H]2CCCN2C(=O)[C@H](CCCNC(=N)N)NC(=O)[C@H](Cc2ccc3ccccc3c2)NC(=O)[C@H](Cc2ccccc2)NC(=O)[C@H](C)NC(=O)[C@H](C)NC(=O)[C@H](CCC(=O)NCCOCCOCC(=O)N[C@@H](CCCCNC(=O)c2ccc3c(c2)C(=O)OC32c3ccc4cc(O)ccc4c3Oc3c2ccc2cc(O)ccc32)C(N)=O)NC(=O)[C@H](C)NC1=O |
| 8.3 | C[C@@H]1NC(=O)[C@H](C)NC(=O)[C@H](CCCNC(=N)N)NC(=O)[C@H](CCCNC(=N)N)NC(=O)[C@H](CCCNC(=N)N)NC(=O)[C@@H]2CCCN2C(=O)[C@H]2CCCN2C(=O)[C@H](Cc2ccccc2)NC(=O)[C@H](Cc2ccc3ccccc3c2)NC(=O)[C@H](Cc2ccccc2)NC(=O)[C@H](C)NC(=O)[C@H](C)NC(=O)[C@H](CCC(=O)NCCOCCOCC(=O)N[C@@H](CCCCNC(=O)c2ccc3c(c2)C(=O)OC32c3ccc4cc(O)ccc4c3Oc3c2ccc2cc(O)ccc32)C(N)=O)NC(=O)[C@H](C)NC1=O |
